Source: ChEMBL document CHEMBL3112461, “Synthesis and characterization of a novel series of agonist compounds as potential radiopharmaceuticals for imaging dopamine D₂/₃ receptors in their high-affinity state” (J Med Chem, 2014)
Where a name gives a salt, the structure may show the parent alone. Active and inactive are the calls of the source. The calls are words filed in the database; no cut-off is given here.

What was measured:
D(2) dopamine receptor [1] = biological target: T1, D(2) dopamine receptor (Homo sapiens, UniProt P14416); experiment: Displacement of [3H]spiperone from high-affinity state of human dopamine D2L receptor transfected in HEK293 cells after 2 hrs by scintillation counting analysis; assay type: cell-based
D(4) dopamine receptor = biological target: T2, D(4) dopamine receptor (Homo sapiens, UniProt P21917); experiment: Displacement of [3H]spiperone from human dopamine D4 receptor transfected in HEK293 cells after 2 hrs by scintillation counting analysis; assay type: cell-based
T2 sequence (P21917 whole entry): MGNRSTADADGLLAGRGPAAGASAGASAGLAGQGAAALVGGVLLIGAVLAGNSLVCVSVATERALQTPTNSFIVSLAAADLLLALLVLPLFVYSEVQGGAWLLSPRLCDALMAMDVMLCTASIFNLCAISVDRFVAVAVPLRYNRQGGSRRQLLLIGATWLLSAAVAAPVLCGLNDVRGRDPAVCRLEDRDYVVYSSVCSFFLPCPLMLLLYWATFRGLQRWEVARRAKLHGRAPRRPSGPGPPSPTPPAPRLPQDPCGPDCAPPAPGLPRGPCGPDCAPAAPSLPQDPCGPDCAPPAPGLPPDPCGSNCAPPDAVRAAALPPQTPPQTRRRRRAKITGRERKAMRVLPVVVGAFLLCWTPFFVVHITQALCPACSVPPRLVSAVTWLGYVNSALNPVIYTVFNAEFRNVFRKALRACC

D(3) dopamine receptor = D(3) dopamine receptor (Homo sapiens, UniProt P35462); experiment: Displacement of [3H]spiperone from human dopamine D3 receptor transfected in HEK293 cells after 2 hrs by scintillation counting analysis; assay type: cell-based
Homo sapiens = organism: Homo sapiens; experiment: Selectivity ratio of Ki for human dopamine D1-like receptor to Ki for human dopamine D2-like receptor
D(2) dopamine receptor [2] = biological target: T1, D(2) dopamine receptor; experiment: Agonist activity at human dopamine D2L receptor expressed in HEK293 cells assessed as inhibition of forskolin-induced cAMP accumulation after 30 mins by LANCE assay; assay type: functional, cell-based
D(1A) dopamine receptor = D(1A) dopamine receptor (Homo sapiens, UniProt P21728); experiment: Displacement of [3H]SCH23390 from human dopamine D1 receptor transfected in HEK293 cells after 2 hrs by scintillation counting analysis; assay type: cell-based
D(2) dopamine receptor [3] = biological target: T1, D(2) dopamine receptor; experiment: Displacement of [3H]spiperone from low-affinity state of human dopamine D2L receptor transfected in HEK293 cells after 2 hrs by scintillation counting analysis; assay type: cell-based
D(1B) dopamine receptor = D(1B) dopamine receptor (Homo sapiens, UniProt P21918); experiment: Displacement of [3H]SCH23390 from human dopamine D5 receptor transfected in HEK293 cells after 2 hrs by scintillation counting analysis; assay type: cell-based
D(2) dopamine receptor [4] = biological target: T1, D(2) dopamine receptor; experiment: Displacement of [3H]spiperone from low-affinity state of human dopamine D2S receptor transfected in HEK293 cells after 2 hrs by scintillation counting analysis; assay type: cell-based
D(2) dopamine receptor [5] = biological target: D(2) dopamine receptor (Rattus norvegicus, UniProt P61169); experiment: Displacement of dopamine/[3-H]domperidone from high-affinity state of rat D2L receptor
Nucleic Acid [6] = experiment: Ratio of drug level from striatum to cortex of Sprague-Dawley rat at 4.5 +/- 3.6 nM after 35 mins by autoradiographic analysis; assay type: ADME, tissue-based
How it was run: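 In vitro autoradiography on rat brain slices. Slices were preincubated 15 min at rt in 50 mM Tris-HCl, 5 mM KCl, 2 mM CaCl2, 2 mM MgCl2, 120 mM NaCl, pH 7.4. They were then incubated 35 min at 37 °C with radioligand at about 5 nM, washed in ice-cold buffer and dipped in water. Phosphor screens were exposed 6–10 h, with manual striatal and reference-region ROIs. Values are mean SD over slides from n experiments.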

[7] = Lipophilicity, log D of the compound; assay type: physicochemical; details: octanol/water
How it was run: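 Shake-flask LogD of the [18F]-labelled tracer. Activity left on the HLB cartridge was eluted with n-octanol. The eluate was vortexed 5 min at rt with an equal volume of 1 M phosphate buffer, pH 7.4, then centrifuged at 17 000g for 10 min. Organic and aqueous aliquots were gamma-counted and corrected for intact-tracer fraction by radio-TLC. Each run was in duplicate, and the mean was taken from ≥2 independent experiments.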

Nucleic Acid [8] = experiment: Ratio of drug level from striatum to cortex of Sprague-Dawley rat at […] after 35 mins by autoradiographic analysis; assay type: ADME, tissue-based
Nucleic Acid [9] = experiment: Ratio of drug level from striatum to cerebellum of Sprague-Dawley rat at 4.5 +/- 3.6 nM after 35 mins by autoradiographic analysis in presence of dopamine D2/3 receptor antagonist raclopride; assay type: nucleic-acid assay
How it was run: (§1)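 Rat brain slice autoradiography with 10 μM raclopride co-incubated to define nonspecific binding. Slices were preincubated 15 min at rt in Tris buffer (5 mM KCl, 2 mM CaCl2, 2 mM MgCl2, 120 mM NaCl, pH 7.4). They were then exposed 35 min at 37 °C to radioligand at about 5 nM, washed ice-cold, and imaged on phosphor screens for 6–10 h with striatal and reference-region ROIs.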

Nucleic Acid [10] = experiment: Ratio of drug level from striatum to cerebellum of Sprague-Dawley rat at […] after 35 mins by autoradiographic analysis; assay type: ADME, nucleic-acid assay
Nucleic Acid [11] = experiment: Ratio of drug level from striatum to cortex of Sprague-Dawley rat at […] after 35 mins by autoradiographic analysis in presence of dopamine D2/3 receptor antagonist raclopride
Nucleic Acid [12] = experiment: Ratio of drug level from striatum to cerebellum of Sprague-Dawley rat at […] after 35 mins by autoradiographic analysis in presence of GTP; assay type: ADME, nucleic-acid assay
Nucleic Acid [13] = experiment: Ratio of drug level from striatum to cortex of Sprague-Dawley rat at 4.5 +/- 3.6 nM after 35 mins by autoradiographic analysis in presence of dopamine D2/3 receptor antagonist raclopride; how it was run: as §1
Nucleic Acid [14] = experiment: Ratio of drug level from striatum to cortex of Sprague-Dawley rat at […] after 35 mins by autoradiographic analysis in presence of GTP; assay type: ADME, tissue-based
Nucleic Acid [15] = experiment: Ratio of drug level from striatum to cerebellum of Sprague-Dawley rat at […] after 35 mins by autoradiographic analysis in presence of dopamine D2/3 receptor antagonist raclopride; assay type: nucleic-acid assay
Nucleic Acid [16] = experiment: Ratio of drug level from striatum to cerebellum of Sprague-Dawley rat at 5.8 +/- […] after 35 mins by autoradiographic analysis in presence of GTP; assay type: ADME, nucleic-acid assay; details: in vitro
Nucleic Acid [17] = experiment: Ratio of drug level from striatum to cerebellum of Sprague-Dawley rat at 5.8 +/- […] after 35 mins by autoradiographic analysis in presence of dopamine D2/3 receptor antagonist raclopride; assay type: nucleic-acid assay; details: in vitro
Nucleic Acid [18] = experiment: Ratio of drug level from striatum to cortex of Sprague-Dawley rat at 5.8 +/- […] after 35 mins by autoradiographic analysis in presence of GTP; assay type: ADME, tissue-based; details: in vitro
Nucleic Acid [19] = experiment: Ratio of drug level from striatum to cerebellum of Sprague-Dawley rat at 5.8 +/- […] after 35 mins by autoradiographic analysis; assay type: ADME, nucleic-acid assay; details: in vitro
Nucleic Acid [20] = experiment: Ratio of drug level from striatum to cortex of Sprague-Dawley rat at 5.8 +/- […] after 35 mins by autoradiographic analysis; assay type: ADME, tissue-based; details: in vitro
Nucleic Acid [21] = experiment: Ratio of drug level from striatum to cortex of Sprague-Dawley rat at 5.8 +/- […] after 35 mins by autoradiographic analysis in presence of dopamine D2/3 receptor antagonist raclopride; details: in vitro

T1 sequence (P14416 whole entry): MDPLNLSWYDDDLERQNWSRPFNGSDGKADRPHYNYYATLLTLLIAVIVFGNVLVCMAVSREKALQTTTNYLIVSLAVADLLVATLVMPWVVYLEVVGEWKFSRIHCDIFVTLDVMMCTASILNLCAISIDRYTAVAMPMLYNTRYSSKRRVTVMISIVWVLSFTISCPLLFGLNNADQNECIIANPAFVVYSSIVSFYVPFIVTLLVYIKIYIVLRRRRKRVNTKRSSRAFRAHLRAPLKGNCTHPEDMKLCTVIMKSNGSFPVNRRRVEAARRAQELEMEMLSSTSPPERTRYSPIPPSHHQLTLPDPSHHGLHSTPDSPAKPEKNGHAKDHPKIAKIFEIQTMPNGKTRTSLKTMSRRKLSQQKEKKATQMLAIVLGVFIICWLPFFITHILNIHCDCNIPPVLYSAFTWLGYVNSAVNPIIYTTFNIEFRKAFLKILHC
Sequence of D(1B) dopamine receptor (P21918 whole entry): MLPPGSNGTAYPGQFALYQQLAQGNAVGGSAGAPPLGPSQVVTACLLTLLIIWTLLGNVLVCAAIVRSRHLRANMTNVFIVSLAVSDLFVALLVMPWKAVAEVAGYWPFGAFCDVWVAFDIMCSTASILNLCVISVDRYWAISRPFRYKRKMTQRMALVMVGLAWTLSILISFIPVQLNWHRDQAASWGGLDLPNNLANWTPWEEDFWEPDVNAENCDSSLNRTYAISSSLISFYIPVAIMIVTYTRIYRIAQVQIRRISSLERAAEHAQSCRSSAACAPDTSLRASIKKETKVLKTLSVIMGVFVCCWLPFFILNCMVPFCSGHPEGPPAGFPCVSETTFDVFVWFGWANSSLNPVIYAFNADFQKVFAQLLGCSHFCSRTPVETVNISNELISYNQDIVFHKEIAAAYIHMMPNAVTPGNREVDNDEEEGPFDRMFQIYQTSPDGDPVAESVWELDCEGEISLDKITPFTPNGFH
Sequence of D(3) dopamine receptor (P35462 whole entry): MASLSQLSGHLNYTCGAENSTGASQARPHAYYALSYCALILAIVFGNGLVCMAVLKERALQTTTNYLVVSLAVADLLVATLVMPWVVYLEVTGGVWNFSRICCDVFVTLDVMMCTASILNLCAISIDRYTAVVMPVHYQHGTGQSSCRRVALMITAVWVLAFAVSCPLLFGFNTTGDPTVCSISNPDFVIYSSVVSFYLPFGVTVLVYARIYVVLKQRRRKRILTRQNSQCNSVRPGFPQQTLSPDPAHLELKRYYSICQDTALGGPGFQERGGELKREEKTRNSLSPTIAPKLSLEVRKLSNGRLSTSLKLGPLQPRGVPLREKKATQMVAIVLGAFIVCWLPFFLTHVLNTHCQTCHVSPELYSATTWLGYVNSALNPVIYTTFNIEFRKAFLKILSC
Sequence of D(1A) dopamine receptor (P21728 whole entry): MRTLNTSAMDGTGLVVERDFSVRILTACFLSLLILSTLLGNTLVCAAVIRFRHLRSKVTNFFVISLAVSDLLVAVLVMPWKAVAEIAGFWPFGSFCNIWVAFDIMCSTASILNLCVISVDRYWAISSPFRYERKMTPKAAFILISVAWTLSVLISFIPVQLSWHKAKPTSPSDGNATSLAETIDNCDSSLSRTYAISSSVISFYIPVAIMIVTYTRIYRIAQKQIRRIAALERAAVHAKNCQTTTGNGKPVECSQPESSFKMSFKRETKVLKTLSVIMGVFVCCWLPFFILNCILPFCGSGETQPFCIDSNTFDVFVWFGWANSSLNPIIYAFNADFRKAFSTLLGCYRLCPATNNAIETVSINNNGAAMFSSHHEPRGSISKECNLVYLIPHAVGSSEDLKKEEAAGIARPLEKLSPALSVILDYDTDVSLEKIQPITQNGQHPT
Sequence of D(2) dopamine receptor (Rattus norvegicus, UniProt P61169) (P61169 whole entry): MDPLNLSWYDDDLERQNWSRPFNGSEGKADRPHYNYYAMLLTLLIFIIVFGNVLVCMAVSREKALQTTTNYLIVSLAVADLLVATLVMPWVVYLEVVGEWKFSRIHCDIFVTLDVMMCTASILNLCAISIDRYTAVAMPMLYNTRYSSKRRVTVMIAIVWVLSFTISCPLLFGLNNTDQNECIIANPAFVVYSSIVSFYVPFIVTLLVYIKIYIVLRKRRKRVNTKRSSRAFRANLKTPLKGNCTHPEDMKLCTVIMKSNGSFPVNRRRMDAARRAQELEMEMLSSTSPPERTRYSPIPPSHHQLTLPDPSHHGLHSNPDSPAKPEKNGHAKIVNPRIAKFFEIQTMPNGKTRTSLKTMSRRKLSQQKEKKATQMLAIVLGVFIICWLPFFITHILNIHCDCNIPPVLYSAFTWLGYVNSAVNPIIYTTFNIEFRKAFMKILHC

Structure (SMILES) | Ki (D(4) dopamine receptor; read-out: Ki) [nM] | Ki (D(3) dopamine receptor; read-out: Ki) [nM] | Ki (D(3) dopamine receptor; read-out: pKi (converted)) [nM] | Ratio Ki (Homo sapiens) | EC50 (D(2) dopamine receptor [2]) [nM] | Ki (D(1A) dopamine receptor; read-out: Ki) [nM] | Ki (D(1A) dopamine receptor; read-out: pKi (converted)) [nM] | Ki (D(2) dopamine receptor [3]; read-out: Ki) [nM] | Ki (D(2) dopamine receptor [3]; read-out: pKi (converted)) [nM] | Ki (D(1B) dopamine receptor; read-out: Ki) [nM] | Ki (D(1B) dopamine receptor; read-out: pKi (converted)) [nM] | Ki (D(2) dopamine receptor [4]; read-out: Ki) [nM] | other results
Oc1ccc2c(c1)O[C@@H](CNCc1cccc(I)c1)CC2 | 0.97 | 7.87 | 2.88 | > 100 | 0.0316 | 4290 | 3890 | 72.9 | 33.9 | 4640 | 4570 | 30.8 | Ki (D(2) dopamine receptor [1]; read-out: Ki): 2.06 nM; Ki (D(2) dopamine receptor [1]; read-out: pKi (converted)): 1.02 nM; Ki (D(2) dopamine receptor [4]; read-out: pKi (converted)): 28.8 nM
Oc1ccc2c(c1)O[C@@H](CNCc1ccc(OCCCCF)cc1)CC2 | 32.1 | 12.1 |  | > 100 | 0.398 | 6910 | 6610 | 80.5 | 61.7 | 2890 | 2450 | 92.7 | Ki (D(2) dopamine receptor [1]; read-out: Ki): 5.6 nM; Ki (D(2) dopamine receptor [4]; read-out: pKi (converted)): 91.2 nM
Oc1ccc2c(c1)O[C@@H](CNCCN1CCN(c3ccc(I)cc3)CC1)CC2 | 9.7 | 23 | 21.9 | > 100 | 1.58 | 3960 | 3890 | 80.5 | 66.1 | 3480 |  | 131 | 
CCCN1CCO[C@@H]2c3cc(O)ccc3CC[C@H]21 [NAXAGOLIDE HYDROCHLORIDE] |  |  |  |  |  |  |  |  |  |  |  |  | Ki (D(2) dopamine receptor [5]): 0.6 nM
Oc1ccc2c(c1)O[C@@H](CNCc1ccccc1OCCCCF)CC2 |  | 33 |  | > 100 |  | 1160 |  | 156 | 145 |  |  | 452 | 
Oc1ccc2c(c1)O[C@@H](CN1CCN(c3ccc(I)cc3)CC1)CC2 | 14.3 | 24.2 |  | > 100 |  | 46500 |  |  |  | 17800 | 17400 |  | inhibition (D(2) dopamine receptor [1]): inactive; inhibition (D(2) dopamine receptor [3]): inactive; inhibition (D(2) dopamine receptor [4]): inactive
Oc1ccc2c(c1)O[C@@H](CN1CCN(c3ccc(OCCF)cc3)CC1)CC2 | 131 | 39.4 | 37.2 | > 100 |  |  |  |  |  | 19700 |  |  | inhibition (D(2) dopamine receptor [1]): inactive; Ki (D(4) dopamine receptor; read-out: pKi (converted)): 47.9 nM; inhibition (D(1A) dopamine receptor): inactive; inhibition (D(2) dopamine receptor [3]): inactive; inhibition (D(2) dopamine receptor [4]): inactive
Oc1ccc2c(c1)O[C@@H](CNCCN1CCN(c3ccc(OCCF)cc3)CC1)CC2 | 27.7 | 10 | 8.71 | > 100 | 0.158 |  |  | 235 | 219 | 9700 |  | 252 | Ki (D(2) dopamine receptor [1]; read-out: Ki): 6.67 nM; Ki (D(2) dopamine receptor [1]; read-out: pKi (converted)): 5.01 nM; Ki (D(4) dopamine receptor; read-out: pKi (converted)): 22.9 nM; inhibition (D(1A) dopamine receptor): inactive; Ki (D(2) dopamine receptor [4]; read-out: pKi (converted)): 234 nM
Oc1ccc2c(c1)O[C@@H](CNCc1ccc(OCCCC[18F])cc1)CC2 |  |  |  |  |  |  |  |  |  |  |  |  | Ratio (Nucleic Acid [6]): 1.16; logD [7]: 2.45; Ratio (Nucleic Acid [8]): 1.68; Ratio (Nucleic Acid [9]): 1.04; Ratio (Nucleic Acid [10]): 1.85; Ratio (Nucleic Acid [11]): 1.03; Ratio (Nucleic Acid [12]): 1.2; Ratio (Nucleic Acid [13]): 1.05; Ratio (Nucleic Acid [14]): 1.13; Ratio (Nucleic Acid [15]): 1.1
CCCCCCNC[C@H]1CCc2ccc(O)cc2O1 | 5.7 | 547 | 19.1 |  | 0.0501 | 10900 | 10500 |  |  | 27700 | 2750 |  | Ki (D(4) dopamine receptor; read-out: pKi (converted)): 5.01 nM
Oc1ccc2c(c1)O[C@@H](CNCc1ccc(I)cc1)CC2 | 1.59 | 13.9 | 5.62 |  |  | 8670 | 8130 |  |  |  | 3550 |  | Ki (D(4) dopamine receptor; read-out: pKi (converted)): 1.55 nM
Oc1ccc2c(c1)O[C@@H](CNCc1ccccc1I)CC2 |  | 1.79 | 1.66 | > 100 |  | 436 | 417 | 51.2 | 29.5 |  |  | 166 | Ki (D(2) dopamine receptor [1]; read-out: Ki): 0.68 nM; Ki (D(2) dopamine receptor [1]; read-out: pKi (converted)): 0.162 nM; Ki (D(2) dopamine receptor [4]; read-out: pKi (converted)): 83.2 nM
Oc1ccc2c(c1)O[C@@H](CNCCN1CCN(c3ccc(OCC[18F])cc3)CC1)CC2 |  |  |  |  |  |  |  |  |  |  |  |  | logD [7]: 1.48; Ratio (Nucleic Acid [16]): 1.67; Ratio (Nucleic Acid [17]): 1.65; Ratio (Nucleic Acid [18]): 1.48; Ratio (Nucleic Acid [19]): 2.64; Ratio (Nucleic Acid [20]): 1.9; Ratio (Nucleic Acid [21]): 1.2
Oc1ccc2c(c1)O[C@@H](CNCc1ccccc1)CC2 |  |  |  |  |  | 7250 |  |  |  | 3830 | 3720 |  | 
